Assay results from ChEMBL document CHEMBL4477174, “Valencene from the Rhizomes of Cyperus rotundus Inhibits Skin Photoaging-Related Ion Channels and UV-Induced Melanogenesis in B16F10 Melanoma Cells” (J Nat Prod, 2016).
Values belong to the compound of their own block, whether it stands above or below them.

How the values were obtained:
[1] = molecular target: Calcium release-activated calcium channel protein 1 (Homo sapiens) (UniProt Q96D31); assay: Antagonist activity at human ORAI1 expressed in HEK293T cells assessed as […]-induced inwardly rectifying current at 90 uM and -120 mV by whole cell patch-clamp method relative to control; format: cell-based; set-up: scale not given: the % may be the effect or the level left
Chain of Calcium release-activated calcium channel protein 1 (Homo sapiens) (Q96D31 whole entry, looked up): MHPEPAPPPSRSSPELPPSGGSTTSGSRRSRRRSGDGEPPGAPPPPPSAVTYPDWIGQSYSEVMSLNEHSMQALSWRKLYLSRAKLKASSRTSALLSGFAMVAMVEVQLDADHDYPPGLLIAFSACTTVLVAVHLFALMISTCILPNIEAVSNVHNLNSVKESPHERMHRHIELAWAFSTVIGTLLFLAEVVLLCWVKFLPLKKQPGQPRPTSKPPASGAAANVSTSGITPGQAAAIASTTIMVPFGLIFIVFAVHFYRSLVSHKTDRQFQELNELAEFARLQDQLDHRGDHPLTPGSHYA

[2] = molecular target: Transient receptor potential cation channel subfamily V member 1 (Homo sapiens) (UniProt Q8NER1); assay: Antagonist activity at human TRPV1 expressed in HEK293T cells assessed as capsaicin-induced inward transient currents at 90 uM and -60 mV by whole cell patch-clamp method relative to control; format: cell-based; set-up: scale not given: the % may be the effect or the level left
Chain of Transient receptor potential cation channel subfamily V member 1 (Homo sapiens) (Q8NER1 whole entry): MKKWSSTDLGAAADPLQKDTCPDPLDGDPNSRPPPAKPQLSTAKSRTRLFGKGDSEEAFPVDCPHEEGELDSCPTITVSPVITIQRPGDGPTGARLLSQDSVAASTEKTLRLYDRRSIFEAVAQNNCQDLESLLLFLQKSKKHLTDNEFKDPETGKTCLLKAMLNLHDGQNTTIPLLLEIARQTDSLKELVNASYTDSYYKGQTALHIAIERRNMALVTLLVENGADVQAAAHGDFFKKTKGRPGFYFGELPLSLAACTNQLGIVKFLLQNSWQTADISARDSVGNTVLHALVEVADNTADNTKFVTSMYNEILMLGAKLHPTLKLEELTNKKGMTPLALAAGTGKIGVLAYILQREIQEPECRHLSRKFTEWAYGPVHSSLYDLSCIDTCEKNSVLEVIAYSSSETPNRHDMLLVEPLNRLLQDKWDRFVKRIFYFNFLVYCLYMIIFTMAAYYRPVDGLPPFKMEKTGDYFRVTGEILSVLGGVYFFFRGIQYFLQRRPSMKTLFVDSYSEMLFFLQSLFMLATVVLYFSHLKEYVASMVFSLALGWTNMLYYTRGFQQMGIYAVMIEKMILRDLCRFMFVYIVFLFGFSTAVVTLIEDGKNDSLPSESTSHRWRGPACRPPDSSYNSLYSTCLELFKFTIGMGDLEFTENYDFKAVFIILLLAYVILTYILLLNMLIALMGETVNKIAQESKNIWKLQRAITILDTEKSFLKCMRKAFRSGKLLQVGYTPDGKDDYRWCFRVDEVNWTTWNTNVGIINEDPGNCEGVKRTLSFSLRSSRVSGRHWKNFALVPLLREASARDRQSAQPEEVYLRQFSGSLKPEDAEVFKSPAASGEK
In short: (§1)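 Whole-cell patch clamp, with TRPV1 current evoked by 1 μM capsaicin. Current was compared before and after 90 μM test agent using mean I−V curves, read at −60 mV. Remaining current was normalized to the steady-state peak current before treatment (100%), reported as mean ± SEM, n = 3–6.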

[3] = system: B16-F10; assay: Cytotoxicity in mouse B16F10 cells at <3 ug/ml measured after 48 hrs by MTT assay; format: cell-based; settings: b16-f10, 48 h
[4] = species: Homo sapiens; assay: Inhibition of SOCE signalling in human Jurkat-T cells assessed as reduction in alpha-CD3 induced cytoplasmic calcium concentration at 50 uM measured at every 2 sec interval by Fura-2 dye based fluorimetric analysis; format: cell-based; set-up: scale not given: the % may be the effect or the level left
[5] = molecular target: Calcium release-activated calcium channel protein 1 (Homo sapiens) (UniProt Q96D31); assay: Antagonist activity at human ORAI1 expressed in HEK293T cells assessed as inhibition of […] induced inwardly rectifying current at 30 uM and -120 mV by whole cell patch-clamp method; format: cell-based
[6] = system: B16-F10; assay: Inhibition of UV-induced melanogenesis in mouse B16F10 cells assessed as reduction in melanin level pretreated with compound prior to UVB exposure measured after 48 hrs by spectrophotometric method; format: functional, cell-based
In short: (§2)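 B16F10 murine melanoma cells were pretreated with test agent (7.5 or 15 μg/mL; reference ORAI1 inhibitor 3 μg/mL) before UVB exposure. Melanin content was measured 48 h later.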

[7] = species: Homo sapiens; assay: Inhibition of SOCE signalling in human Jurkat-T cells assessed as reduction in alpha-CD3 induced cytoplasmic calcium concentration at 30 uM measured at every 2 sec interval by Fura-2 dye based fluorimetric analysis; format: cell-based; set-up: scale not given: the % may be the effect or the level left
[8] = system: B16-F10; assay: Inhibition of UV-induced melanogenesis in mouse B16F10 cells assessed as reduction in melanin level pretreated at 7.5 ug/ml prior to UVB exposure measured after 48 hrs by spectrophotometric method; format: functional; set-up: scale not given: the % may be the effect or the level left; in short: as §2
[9] = molecular target: Calcium release-activated calcium channel protein 1 (Homo sapiens) (UniProt Q96D31); assay: Antagonist activity at human ORAI1 expressed in HEK293T cells assessed as inhibition of […]-induced inwardly rectifying current at 90 uM and -120 mV by whole cell patch-clamp method relative to control; format: cell-based
[10] = system: B16-F10; assay: Inhibition of UV-induced melanogenesis in mouse B16F10 cells assessed as reduction in melanin level pretreated at 15 ug/ml prior to UVB exposure measured after 48 hrs by spectrophotometric method; format: functional; set-up: scale not given: the % may be the effect or the level left; in short: as §2
[11] = molecular target: Transient receptor potential cation channel subfamily V member 1 (Homo sapiens) (UniProt Q8NER1); assay: Antagonist activity at human TRPV1 expressed in HEK293T cells assessed as inhibition of capsaicin-induced inward transient currents at 90 uM and -60 mV by whole cell patch-clamp method relative to control; format: cell-based; in short: as §1
[12] = species: Homo sapiens; assay: Inhibition of SOCE signalling in human Jurkat-T cells assessed as reduction in alpha-CD3 induced cytoplasmic calcium concentration at 10 uM measured at every 2 sec interval by Fura-2 dye based fluorimetric analysis; format: cell-based; set-up: scale not given: the % may be the effect or the level left
[13] = species: Homo sapiens; assay: Inhibition of SOCE signalling in human Jurkat-T cells assessed as reduction in alpha-CD3 induced cytoplasmic calcium concentration measured at every 2 sec interval by Fura-2 dye based fluorimetric analysis; format: cell-based
[14] = molecular target: Calcium release-activated calcium channel protein 1 (Homo sapiens) (UniProt Q96D31); assay: Antagonist activity at human ORAI1 expressed in HEK293T cells assessed as inhibition of […]-induced inwardly rectifying current at -120 mV by whole cell patch-clamp method; format: cell-based
[15] = molecular target: Calcium release-activated calcium channel protein 1 (Homo sapiens) (UniProt Q96D31); assay: Antagonist activity at human ORAI1 expressed in HEK293T cells assessed as inhibition of […]-induced inwardly rectifying current at 10 uM and -120 mV by whole cell patch-clamp method; format: cell-based
[16] = system: B16-F10; assay: Cytotoxicity in mouse B16F10 cells at <15 ug/ml measured after 48 hrs by MTT assay; format: cell-based; settings: b16-f10, 48 h

SMILES: C=C(C)[C@@H]1CC[C@@]2(C)CCC(=O)C(C)=C2C1
Activity [1]: 50% | Activity [2]: 94%

SMILES: Cc1nnsc1C(=O)Nc1ccc(-n2nc(C(F)(F)F)cc2C(F)(F)F)cc1
Activity [3]: Non-Toxic

Activity [1]: 79% | Activity [2]: 115%
SMILES: C=C1C2CCC(C2)C1(C)C (centres undefined)

Activity [1]: 44% | Activity [2]: 45%
SMILES: C=C1CC[C@H]2O[C@]2(C)CC[C@@H]2[C@@H]1CC2(C)C

SMILES: C=C(C)[C@@H]1CCC2=CC(=O)C[C@@H](C)[C@]2(C)C1
Activity [1]: 53% | Activity [2]: 176%

inhibition [5]: 45% | inhibition [9]: 94 to 95% | Activity [1]: 5% | Activity [2]: 31% | inhibition [11]: 69% | inhibition [14]: Dose-dependent effect | inhibition [15]: 13%
SMILES: C=C(C)[C@@H]1CCC2=CCC[C@@H](C)[C@]2(C)C1
Activity [4]: 85% | Activity [6]: Dose-dependent effect | Activity [7]: 75% | Activity [8]: 94.82% | Activity [10]: 82.66% | Activity [12]: 53% | Activity [13]: Dose-dependent effect | Activity [16]: Non-Toxic
